In brackets after ≈: the same amount, converted by molar mass.
Key:
[1] = system: Trichophyton mentagrophytes; experiment: Antifungal activity against Trichophyton mentagrophytes ATCC 9533 by CLSI method; type: functional, organism-based
How it was run: (§1)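 Growth scraped from 1- to 6-week-old potato dextrose slants and filtered through Miracloth. Diluted in 5% Alamar blue-RPMI 1640 (MOPS pH 7.0) to 2.7 × 10⁴ CFU/ml. Eleven twofold dilutions in duplicate. Fluorescence at 544 nm excitation/590 nm emission read before and after 35°C, 5 days. IC50 fitted from percent growth. MIC taken as no detectable growth; MFC from clear or blue wells plated on PD agar.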

SK-MEL = experiment: Cytotoxicity against human SK-MEL cells up to 32 uM by neutral red method; type: cell-based
How it was run: (§2)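 Neutral red uptake cytotoxicity, top concentration 32 μM.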

Candida albicans [2] = experiment: Antifungal activity against Candida albicans ATCC 60193 after 48 hrs by CLSI method; type: functional, organism-based; details: ATCC 60193, 48 h
How it was run: (§3)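 CLSI broth microdilution. Colonies from 24–72 h SD agar suspended in saline and sized by OD630 standard curve. Inoculum 1.5 × 10³ CFU/ml (final) in RPMI 1640 (0.2% dextrose, 0.03% glutamine, 0.165 M MOPS, pH 7.0). Twofold dilutions (11 levels) from 20% DMSO-saline, in duplicate. 35°C for 48 h, OD530 read before and after. IC50 fitted from % growth. MIC: no detectable growth. MFC: subculture onto SD agar.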

Candida albicans [3] = experiment: Antifungal activity against Fluconazole resistant Candida albicans clinical isolate 1 after 48 hrs by CLSI method; type: functional, organism-based; how it was run: as §3
Candida tropicalis = experiment: Antifungal activity against Candida tropicalis ATCC 750 after 48 hrs by CLSI method; type: functional, organism-based; details: ATCC 750, 48 h
How it was run: (§4)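 Yeast suspensions made from 3-5 colonies off 24-72 h SD agar plates in saline. They were diluted by OD630 standard curve in RPMI 1640 (0.2% dextrose, 0.03% glutamine, 0.165 M MOPS, pH 7.0) to 1.5 × 10³ CFU/ml. Twofold dilutions (11 concentrations, 20% DMSO-saline) run in duplicate. OD530 read before and after 35°C, 48 h. Line values are top test concentrations; no-growth endpoints give MIC/MFC.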

Candida albicans [4] = experiment: Antifungal activity against Fluconazole resistant Candida albicans clinical isolate 17 after 48 hrs by CLSI method; type: functional, organism-based; how it was run: as §3
KB = experiment: Cytotoxicity against human KB cells up to 32 uM by neutral red method; type: cell-based; how it was run: as §2
Aspergillus niger = experiment: Antifungal activity against Aspergillus niger ATCC 16404 after 48 h by CLSI method; details: ATCC 16404, 48 h
Nakaseomyces glabratus = experiment: Antifungal activity against Candida glabrata ATCC 90030 after 48 hrs by CLSI methodCandida glabrata; type: functional, organism-based; details: ATCC 90030, 48 h
How it was run: (§5)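 Candida inocula came from 24–72-h SD agar colonies suspended in saline. They were diluted by OD630 standard curve into RPMI 1640 (0.2% dextrose, 0.03% glutamine, 0.165 M MOPS, pH 7.0) to 1.5 × 10³ CFU/ml. Compounds were run as 11 twofold dilutions in 20% DMSO-saline, in duplicate, at 35°C for 48 h, with OD530 read before and after. Percent growth at the top concentration, IC50, MIC, and MFC (SD agar plating) were derived.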

Trichophyton rubrum [5] = experiment: Antifungal activity against Trichophyton rubrum ATCC 10218 by CLSI method; type: functional, organism-based; how it was run: as §1
Aspergillus flavus = experiment: Antifungal activity against Aspergillus flavus ATCC 204304 after 48 h by CLSI method; details: ATCC 204304, 48 h
Trichophyton rubrum [6] = experiment: Antifungal activity against Trichophyton rubrum ATCC MYA-4438 by CLSI method; type: functional, organism-based; how it was run: as §1
Vero = experiment: Cytotoxicity against African green monkey Vero cells up to 32 uM by neutral red method; type: cell-based; details: chlorocebus sabaeus; how it was run: as §2
Candida albicans [7] = experiment: Antifungal activity against Candida albicans ATCC 90028 after 48 hrs by CLSI method; type: functional, organism-based; details: ATCC 90028, 48 h; how it was run: as §3
[8] = system: Trichophyton mentagrophytes; experiment: Antifungal activity against Trichophyton mentagrophytes ATCC MYA-4439 by CLSI method; type: functional, organism-based; how it was run: as §1
Candida albicans [9] = experiment: Antifungal activity against Candida albicans ATCC 14053 after 48 hrs by CLSI method; type: functional, organism-based; details: ATCC 14053, 48 h; how it was run: as §3
Aspergillus fumigatus [10] = experiment: Antifungal activity against Aspergillus fumigatus ATCC 204305 after 48 h by CLSI method; details: ATCC 204305, 48 h
Pichia kudriavzevii = experiment: Antifungal activity against Candida krusei ATCC 6258 after 48 hrs by CLSI method; type: functional, organism-based; details: ATCC 6258, 48 h; how it was run: as §5
LLC-PK1 = experiment: Cytotoxicity against pig LLC-PK1 cells up to 32 uM by neutral red method; type: cell-based, Sus scrofa; how it was run: as §2
Candida albicans [11] = experiment: Antifungal activity against Candida albicans ATCC 200955 after 48 hrs by CLSI method; type: functional, organism-based; details: ATCC 200955, 48 h; how it was run: as §3
Candida parapsilosis = experiment: Antifungal activity against Candida parapsilosis ATCC 22019 after 48 hrs by CLSI method; type: functional, organism-based; details: Lodderomyces parapsilosis, ATCC 22019, 48 h; how it was run: as §4
SK-OV-3 = experiment: Cytotoxicity against human SKOV3 cells up to 32 uM by neutral red method; type: cell-based; how it was run: as §2
Cryptococcus neoformans [12] = experiment: Antifungal activity against Cryptococcus neoformans ATCC 90113 after 72 hrs by CLSI method; type: functional, organism-based; details: ATCC 90113, 72 h
How it was run: (§6)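 SD broth replaced RPMI because growth in RPMI was poor; other CLSI conditions were kept. Inoculum was 1.5 × 10³ CFU/ml from colonies on SD agar, checked by plating. Twofold serial dilutions (11 concentrations) in 20% DMSO-saline were tested in duplicate. OD530 was read before and after incubation at 35°C for 72 h. Percent growth gave IC50; the MIC is the lowest concentration with no detectable growth.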

Candida albicans [13] = experiment: Antifungal activity against Candida albicans ATCC 32354 after 48 hrs by CLSI method; type: functional, organism-based; details: ATCC 32354, 48 h; how it was run: as §3
BT-549 = experiment: Cytotoxicity against human BT549 cells up to 32 uM by neutral red method; type: cell-based; how it was run: as §2
Aspergillus fumigatus [14] = experiment: Antifungal activity against Aspergillus fumigatus ATCC 90906 after 48 h by CLSI method; details: ATCC 90906, 48 h
Cryptococcus neoformans [15] = experiment: Antifungal activity against Cryptococcus neoformans ATCC 66031 after 72 hrs by CLSI method; type: functional, organism-based; details: ATCC 66031, 72 h; how it was run: as §6

SMILES: CCCCCCCCCC#CCCCCC(=O)O
- IC50 [1]: 2.3 µM
- MFC [1]: 6.2 µM (≈ 1.56 µg/mL)
- MIC [1]: 4.6 µM (≈ 1.16 µg/mL)
- Activity (SK-MEL): Non-toxic
- IC50 (Candida albicans [2]): 85.9 µM
- IC50 (Candida albicans [3]): 40.5 µM
- MIC (Candida albicans [3]): 99.1 µM (≈ 25 µg/mL)
- IC50 (Candida tropicalis): 29.5 µM
- MFC (Candida tropicalis): 99.1 µM (≈ 25 µg/mL)
- MIC (Candida tropicalis): 74.3 µM (≈ 18.8 µg/mL)
- IC50 (Candida albicans [4]): 23.3 µM
- MFC (Candida albicans [4]): 198 µM (≈ 50 µg/mL)
- MIC (Candida albicans [4]): 99.1 µM (≈ 25 µg/mL)
- Activity (KB): Non-toxic
- IC50 (Aspergillus niger): 101 µM
- IC50 (Nakaseomyces glabratus): > 198 µM
- IC50 (Trichophyton rubrum [5]): 8.7 µM
- MFC (Trichophyton rubrum [5]): 24.8 µM (≈ 6.26 µg/mL)
- MIC (Trichophyton rubrum [5]): 24.8 µM (≈ 6.26 µg/mL)
- IC50 (Aspergillus flavus): 106 µM
- MFC (Aspergillus flavus): 198 µM (≈ 50 µg/mL)
- MIC (Aspergillus flavus): 198 µM (≈ 50 µg/mL)
- IC50 (Trichophyton rubrum [6]): 3.8 µM
- MFC (Trichophyton rubrum [6]): 198 µM (≈ 50 µg/mL)
- MIC (Trichophyton rubrum [6]): 31 µM (≈ 7.82 µg/mL)
- Activity (Vero): Non-toxic
- IC50 (Candida albicans [7]): 56.8 µM
- MIC (Candida albicans [7]): 99.1 µM (≈ 25 µg/mL)
- IC50 [8]: 3.9 µM
- MFC [8]: 12.4 µM (≈ 3.13 µg/mL)
- MIC [8]: 9.3 µM (≈ 2.35 µg/mL)
- IC50 (Candida albicans [9]): 81.8 µM
- IC50 (Aspergillus fumigatus [10]): 9.4 µM
- MFC (Aspergillus fumigatus [10]): 198 µM (≈ 50 µg/mL)
- MIC (Aspergillus fumigatus [10]): 37.1 µM (≈ 9.36 µg/mL)
- IC50 (Pichia kudriavzevii): 2.9 µM
- MFC (Pichia kudriavzevii): 49.5 µM (≈ 12.5 µg/mL)
- MIC (Pichia kudriavzevii): 6.2 µM (≈ 1.56 µg/mL)
- Activity (LLC-PK1): Non-toxic
- IC50 (Candida albicans [11]): 47.8 µM
- MIC (Candida albicans [11]): 198 µM (≈ 50 µg/mL)
- IC50 (Candida parapsilosis): > 198 µM
- Activity (SK-OV-3): Non-toxic
- IC50 (Cryptococcus neoformans [12]): 52.4 µM
- IC50 (Candida albicans [13]): 50.3 µM
- MIC (Candida albicans [13]): 198 µM (≈ 50 µg/mL)
- Activity (BT-549): Non-toxic
- IC50 (Aspergillus fumigatus [14]): 166 µM
- IC50 (Cryptococcus neoformans [15]): 1.2 µM
- MFC (Cryptococcus neoformans [15]): 99.1 µM (≈ 25 µg/mL)
- MIC (Cryptococcus neoformans [15]): 49.5 µM (≈ 12.5 µg/mL)

— ChEMBL document CHEMBL1275449, “Potent in vitro antifungal activities of naturally occurring acetylenic acids” (Antimicrob Agents Chemother, 2008)
